Measurements published in ChEMBL document CHEMBL1146535, “New manzamine alkaloids with activity against infectious and tropical parasitic diseases from an Indonesian sponge” (J Nat Prod, 2003).
≈ marks a conversion by molar mass, not a printed value. Calls of active or inactive are those of the source. No cut-off for these calls is given here.

Assays:
[1] = tested on: Vero; experiment: Cytotoxicity against african green monkey Vero cells; assay type: cell-based; conditions: chlorocebus sabaeus
[2] = tested on: Plasmodium falciparum; experiment: Antimalarial activity against chloroquine-resistant Plasmodium falciparum W2; assay type: functional, organism-based
[3] = tested on: Leishmania donovani; experiment: Antileishmanial activity against Leishmania donovani promastigotes expressing luciferase; assay type: functional, organism-based
Method in brief: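 Transgenic L. donovani promastigote line stably expressing luciferase used as the test organism. Pentamidine and amphotericin B run alongside as reference antileishmanials.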

[4] = tested on: Plasmodium falciparum; experiment: Antimalarial activity against Plasmodium falciparum D6; assay type: functional, organism-based
[5] = tested on: Mycobacterium tuberculosis; experiment: Antimycobacterial activity against Mycobacterium tuberculosis H37Rv; assay type: functional
[6] = tested on: Human immunodeficiency virus 1; experiment: Antiviral activity against HIV1 in human PBM cells; assay type: functional, organism-based; conditions: Human immunodeficiency virus 1, PBMC
[7] = Cytotoxicity against human H116 cells; assay type: functional, cell-based
[8] = Cytotoxicity against mouse MS1 cells; assay type: cell-based; conditions: MS-1
[9] = tested on: HT-29; experiment: Cytotoxicity against human HT-29 cells; assay type: functional, cell-based
[10] = Cytotoxicity against human […] cells; assay type: functional, cell-based

Compound	Activity [1]	Activity [2]	Activity [3]	Activity [4]	MIC [5]	other results
O=C1[C@@H]2CCCCCCN2[C@@H]2[C@]13CN1CCCC/C=C\CC[C@]2(O)C=C(c2nccc4c2[nH]c2ccc(O)cc24)[C@@H]3CC1	Non-toxic	inactive	inactive	inactive		
O=C1NCCc2c1[nH]c1ccccc21	Non-toxic	inactive	inactive	inactive		
O=C1CCCN2[C@@H]3[C@@]45CN6CCCC/C=C\CC[C@]3(C=C(c3nccc7c3[nH]c3ccccc37)[C@@H]4CC6)O[C@@]2(CC1)C5	Non-toxic	inactive	inactive	inactive	128 µg/mL (≈ 227 µM)	
Oc1cccc2c1[nH]c1c(C3=C[C@@]4(O)CC/C=C\CCCCN5CC[C@@H]3[C@]3(CC6/C=C\CCCCN6[C@H]34)C5)nccc12 (stereo not given in full)	1100 ng/mL				0.91 µg/mL (≈ 1.61 µM)	EC50 [6]: 4200 nM
O[C@]12C=C(c3nccc4c3[nH]c3ccccc34)C3CCN(CCCC/C=C\CC1)C[C@@]31C[C@]34CC[C@H](CCCN3[C@H]12)O4 (stereo not given in full) [6-Deoxymanzamine X]	4760 ng/mL				1.77 µg/mL (≈ 3.13 µM)	EC50 [6]: 1600 nM; IC50 [2]: 1.4 µg/mL (≈ 2.48 µM); IC50 [3]: 3.2 µg/mL (≈ 5.67 µM); IC90 [3]: 7.5 µg/mL (≈ 13.3 µM); IC50 [7]: 0.5 µg/mL (≈ 0.885 µM); IC50 [4]: 1.3 µg/mL (≈ 2.3 µM); IC50 [8]: 1 µg/mL (≈ 1.77 µM); IC50 [9]: 0.5 µg/mL (≈ 0.885 µM); IC50 [10]: 1 µg/mL (≈ 1.77 µM)
C1=C(c2nccc3c2[nH]c2ccccc23)[C@@H]2CCN3CCCC/C=C\CC[C@]14O[C@@]15/C=C\CCCCN1[C@@H]4[C@]2(C3)C5 [12,34-OXAMANZAMINE A]	Non-toxic	inactive				
O[C@@H]1CCCN2[C@@H](CC1)C[C@]13CN4CCCC/C=C\CC[C@](O)(C=C(c5nccc6c5[nH]c5ccccc56)[C@@H]1CC4)[C@H]23 [32,33-DIHYDRO-31-HYDROXYMANZAMINE A]	Non-toxic	inactive	inactive	inactive		
O=C(c1c[nH]cn1)c1nccc2c1[nH]c1ccccc12 [DES-N-METHYLXESTOMANZAMINE A]	Non-toxic	inactive		inactive		IC50 [3]: 35 µg/mL (≈ 133 µM); IC90 [3]: > 50 µg/mL
OC1=C[C@@]2(O)CC/C=C\CCCCN3CC[C@@H]1[C@]1(C[C@@H]4/C=C\CCCCN4[C@H]12)C3 [IRCINOL A]						IC50 [3]: 0.9 µg/mL (≈ 2.26 µM); IC90 [3]: 1.7 µg/mL (≈ 4.27 µM)
O[C@]12C=C(c3nccc4c3[nH]c3ccccc34)[C@@H]3CCN(CCCC/C=C\CC1)C[C@@]31C[C@@H]3/C=C\CCCCN3[C@H]12 [MANZAMINE A]	1200 ng/mL				1.53 µg/mL (≈ 2.79 µM)	EC50 [6]: 590 nM
O=C1CCCN2[C@@H](CC1)C[C@]13CN4CCCC/C=C\CC[C@](O)(C=C(c5nccc6c5[nH]c5ccccc56)C1CC4)[C@H]23 (stereo not given in full) [MANZAMINE E]	Non-toxic				3.76 µg/mL (≈ 6.66 µM)	
O=C1CCCN2[C@@H](CC1)C[C@]13CN4CCCC/C=C\CC[C@](O)(C=C(c5nccc6c5[nH]c5c(O)cccc56)C1CC4)[C@H]23 (stereo not given in full) [MANZAMINE F]	Non-toxic				2.56 µg/mL (≈ 4.41 µM)	
Oc1ccc2[nH]c3c(C4=C[C@@]5(O)CC/C=C\CCCCN6CC[C@@H]4[C@@]4(C6)C[C@@]67CC[C@@H](CCCN6[C@H]45)O7)nccc3c2c1 [MANZAMINE X]	Non-toxic					IC50 [2]: 2 µg/mL (≈ 3.44 µM); IC50 [3]: 5.7 µg/mL (≈ 9.81 µM); IC90 [3]: 11 µg/mL (≈ 18.9 µM); IC50 [7]: 5.1 µg/mL (≈ 8.78 µM); IC50 [4]: 0.95 µg/mL (≈ 1.64 µM); IC50 [8]: 5.1 µg/mL (≈ 8.78 µM); IC50 [9]: 0.5 µg/mL (≈ 0.861 µM); IC50 [10]: 5.1 µg/mL (≈ 8.78 µM)
c1ccc2c(c1)[nH]c1cnccc12 [NORHARMANE]	Non-toxic	inactive	inactive	inactive		
